The source of these data is ChEMBL document CHEMBL1145112, “Pyrazolo[4,3-e]-1,2,4-triazolo[1,5-c]pyrimidine derivatives as adenosine receptor antagonists. Influence of the N5 substituent on the affinity at the human A 3 and A 2B adenosine receptor subtypes: a molecular modeling investigation” (J Med Chem, 2003).

The target in assay [1] is Adenosine receptors; A1 & A2b (Homo sapiens) (UniProt P30542+P29275). Briefly: Relative inhibitory activity against adenosine A1 and A2B receptors. It counts as protein assay.
Assay [2] has as its target Adenosine receptors; A2b & A3 (Homo sapiens) (UniProt P29275+P0DMS8). Briefly: Relative inhibitory activity against adenosine A3 receptors and A2B receptors. It counts as protein assay.
A further assay addresses T1, Adenosine receptor A1 (Homo sapiens, UniProt P30542).
T1 sequence (P30542 whole entry): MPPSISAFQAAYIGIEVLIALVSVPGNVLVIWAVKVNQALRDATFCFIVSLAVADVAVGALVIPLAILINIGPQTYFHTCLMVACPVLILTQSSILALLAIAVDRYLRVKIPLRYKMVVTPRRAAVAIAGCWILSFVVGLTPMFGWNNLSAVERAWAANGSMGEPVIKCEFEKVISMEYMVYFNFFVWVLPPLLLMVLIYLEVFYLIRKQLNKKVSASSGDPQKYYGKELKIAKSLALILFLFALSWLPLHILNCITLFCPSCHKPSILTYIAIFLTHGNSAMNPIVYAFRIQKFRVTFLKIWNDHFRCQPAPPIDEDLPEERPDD
Briefly: Displacement of [3H]DPCPX from human Adenosine A1 receptor expressed in CHO cells. It counts as cell-based. A digest of the protocol:
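Membranes from the transfected cells in 50 mM Tris-HCl, pH 7.4, incubated 120 min at 25 °C with 1 nM [3H]-DPCPX (50 μg protein/assay) and at least six to eight test concentrations. Nonspecific binding was set with 10 μM CHA. Bound and free ligand were separated by GF/B filtration, then scintillation counted. n = 3–6, mean ± SEM.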
Background: Loss of bound radioactivity is the signal in a displacement assay; it reports binding, not function.

For a further assay, the target named is Adenosine receptor A2a (Homo sapiens, UniProt P29274). In words: Displacement of [3H]ZM-241385 from human adenosine A2A receptors expressed in HEK293 cells. It counts as cell-based.
In assay [3] the target is T2, Adenosine receptor A2b (Homo sapiens, UniProt P29275).
T2 sequence (P29275 whole entry): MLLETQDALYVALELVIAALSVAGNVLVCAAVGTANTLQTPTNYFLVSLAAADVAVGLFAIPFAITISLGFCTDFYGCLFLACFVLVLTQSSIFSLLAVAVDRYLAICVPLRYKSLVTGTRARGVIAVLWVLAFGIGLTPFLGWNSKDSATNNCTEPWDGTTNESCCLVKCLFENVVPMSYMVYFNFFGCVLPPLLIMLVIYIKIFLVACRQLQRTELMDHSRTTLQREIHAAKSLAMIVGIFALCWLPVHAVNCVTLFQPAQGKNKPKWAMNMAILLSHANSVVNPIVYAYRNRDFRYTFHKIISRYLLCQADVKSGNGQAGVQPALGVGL
In words: Displacement of [3H]DPCPX from human adenosine A2B receptor expressed in HEK293 cells. The assay is classed as cell-based. The method in brief:
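Competition run 60 min at 25 °C in 50 mM Tris-HCl, 10 mM MgCl2, 1 mM EDTA, 0.1 mM […], pH 7.4, with 2 IU/mL adenosine deaminase. Assays held 40 nM [3H]-DPCPX, membranes (20 μg protein/assay) and at least six to eight compound concentrations. Nonspecific binding was set with 100 μM NECA. Filtered on GF/B and counted. n = 3–6, mean ± SEM.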

For assay [4], the target named is T2, Adenosine receptor A2b. Briefly: Inhibitory activity against NECA stimulated cAMP accumulation in CHO cells expressing human adenosine A2B receptor. The assay is classed as functional, cell-based. A digest of the protocol:
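Transfected CHO cells (1 × 10^6/assay) in pH 7.4 saline/HEPES/glucose medium with 2 IU/mL adenosine deaminase and Ro 20-1724 (phosphodiesterase inhibitor), preincubated 10 min at 37 °C. Antagonism of 100 nM NECA-stimulated cAMP was measured. Reaction stopped with cold 6% TCA, then ether extraction. cAMP was quantified by competitive binding with [3H]-cAMP and beef adrenal binding protein (150 min, 4 °C), with charcoal separation and scintillation counting.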

The target in another assay is T3, Adenosine receptor A3 (Homo sapiens, UniProt P0DMS8).
T3 sequence (P0DMS8 whole entry): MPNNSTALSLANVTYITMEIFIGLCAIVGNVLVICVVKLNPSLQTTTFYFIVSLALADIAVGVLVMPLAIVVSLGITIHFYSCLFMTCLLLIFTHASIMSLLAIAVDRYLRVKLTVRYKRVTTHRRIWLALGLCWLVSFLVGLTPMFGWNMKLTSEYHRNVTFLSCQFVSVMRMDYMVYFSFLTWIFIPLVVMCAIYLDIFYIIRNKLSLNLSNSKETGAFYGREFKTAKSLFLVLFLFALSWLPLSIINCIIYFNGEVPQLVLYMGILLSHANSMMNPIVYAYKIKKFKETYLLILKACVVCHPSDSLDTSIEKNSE
Briefly: Displacement of [3H]MRE3008-F20 from human A3 receptors expressed in HEK293 cells. It counts as cell-based. The method in brief:
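Duplicate competition tubes: 1 nM [3H]-MRE3008-F20 in 50 mM Tris-HCl, 10 mM MgCl2, pH 7.4, membranes (50 μg protein/assay) and at least six to eight ligand concentrations, incubated 120 min at 4 °C. Nonspecific binding was set with 1 μM unlabeled MRE3008-F20. Bound radioactivity was collected on GF/B filters and counted.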

Chain of Adenosine receptor A2a (P29274 whole entry): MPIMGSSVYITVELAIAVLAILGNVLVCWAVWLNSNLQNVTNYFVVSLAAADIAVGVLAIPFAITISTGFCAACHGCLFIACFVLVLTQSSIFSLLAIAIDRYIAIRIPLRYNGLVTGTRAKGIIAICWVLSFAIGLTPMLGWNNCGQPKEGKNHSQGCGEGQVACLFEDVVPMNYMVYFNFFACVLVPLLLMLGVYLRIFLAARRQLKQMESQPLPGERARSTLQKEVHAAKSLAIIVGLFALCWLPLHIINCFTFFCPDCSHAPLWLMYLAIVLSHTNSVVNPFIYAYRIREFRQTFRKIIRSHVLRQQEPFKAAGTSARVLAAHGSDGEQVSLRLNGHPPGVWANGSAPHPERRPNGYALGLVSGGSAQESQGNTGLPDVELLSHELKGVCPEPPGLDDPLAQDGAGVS

Turning to `O=C(COc1ccccc1)Nc1nc2nn(CCCc3ccccc3)cc2c2nc(-c3ccco3)nn12`, the figures for the Ratio in assay [1] and in assay [2] were 2 and 1.6, respectively. In addition, the Ki – broadly, a dissociation constant, usually derived from enzyme kinetics or from competition with a known ligand – on Adenosine receptor A1 was found to be 50 nM; on Adenosine receptor A2a it was 45 nM; on Adenosine receptor A2b [3], 25 nM; at Adenosine receptor A3, 40 nM. The IC50 (in general, the point on the concentration scale where inhibition reaches its midpoint) against Adenosine receptor A2b [4] was found to be 140 nM.
As to `Cn1cc2c(nc(NC(=O)Cc3ccccc3)n3nc(-c4ccco4)nc23)n1`, the Ratio in assay [1] came out at 4.2; in assay [2], 0.05.
Turning to `O=C(Cc1ccccc1)Nc1nc2nn(CCc3ccccc3)cc2c2nc(-c3ccco3)nn12`, the Ratio came out at 3.4 in assay [1] and 1.3 in assay [2]. The Ki at Adenosine receptor A1 is 120 nM; at Adenosine receptor A2a, 60 nM; at Adenosine receptor A2b [3], 35 nM; at Adenosine receptor A3, 45 nM. The same molecule yielded a concentration for half-maximal inhibition (IC50) on Adenosine receptor A2b [4] of 210 nM.
Regarding `CC(C)CCn1cc2c(nc(NC(=O)COc3ccccc3)n3nc(-c4ccco4)nc23)n1`, the Ratio came to 2.2 in assay [1] and 2 in assay [2]. Moreover, the Ki is 55 nM on Adenosine receptor A1, 38 nM on Adenosine receptor A2a, 25 nM at Adenosine receptor A2b [3] and 50 nM on Adenosine receptor A3. The molecule also came in with an IC50 against Adenosine receptor A2b [4] of 150 nM.
`CC(C)CCn1cc2c(nc(NC(=O)Cc3ccccc3)n3nc(-c4ccco4)nc23)n1`: the values for the Ratio in assay [1] and in assay [2] were 6.4 and 2.6, respectively. For the same molecule, the Ki was found to be 200 nM on Adenosine receptor A1, 57 nM at Adenosine receptor A2a and 31 nM on Adenosine receptor A2b [3]. In addition, on Adenosine receptor A2b [4], the IC50 turned out to be 190 nM.
For the molecule `Cn1cc2c(nc(NC(=O)Nc3ccccc3)n3nc(-c4ccco4)nc23)n1`, the values for the Ratio in assay [1] and in assay [2] were 2.67 and 0.0007, respectively.
Take `O=C(COc1ccccc1)Nc1nc2nn(CCc3ccccc3)cc2c2nc(-c3ccco3)nn12`: the Ratio worked out at 0.9 in assay [1] and 13.6 in assay [2]. The Ki turned out to be 20 nM at Adenosine receptor A1, 40 nM on Adenosine receptor A2a, 22 nM on Adenosine receptor A2b [3] and 300 nM on Adenosine receptor A3. Half-maximal inhibition at Adenosine receptor A2b [4] (IC50) was put at 130 nM.
As to `CC(C)CCn1cc2c(nc(NC(=O)Cc3cccc4ccccc34)n3nc(-c4ccco4)nc23)n1`, the Ratio in assay [1] stood at 5.07; in assay [2] it was 7.7. Moreover, the Ki on Adenosine receptor A1 is 142 nM; at Adenosine receptor A2a, 42 nM; on Adenosine receptor A2b [3] it was 28 nM; on Adenosine receptor A3, 215 nM. The molecule also gave an IC50 against Adenosine receptor A2b [4] of 170 nM.
For the molecule `O=C(Cc1ccccc1)Nc1nc2nn(CCCc3ccccc3)cc2c2nc(-c3ccco3)nn12`, the Ratio stood at 1.9 in assay [1] and 3 in assay [2]. In addition, the inhibition constant (Ki) was determined as 75 nM on Adenosine receptor A1, 60 nM on Adenosine receptor A2a and 40 nM at Adenosine receptor A2b [3]. Inhibition at Adenosine receptor A2b [4] was half-maximal at 250 nM (IC50).
On to `Nc1nc2nn(CCc3ccccc3)cc2c2nc(-c3ccco3)nn12`, for which, in assay [1], the Ratio was 0.2.
As to `O=C(Cc1cccc2ccccc12)Nc1nc2nn(CCCc3ccccc3)cc2c2nc(-c3ccco3)nn12`, the Ratio is 55 in assay [1] and 15 in assay [2]. For the same molecule, the Ki amounted to 1100 nM at Adenosine receptor A1, 800 nM at Adenosine receptor A2a, 20 nM at Adenosine receptor A2b [3] and 300 nM on Adenosine receptor A3. Besides, the IC50 against Adenosine receptor A2b [4] is 110 nM.
With `O=C(Cc1cccc2ccccc12)Nc1nc2nn(CCc3ccccc3)cc2c2nc(-c3ccco3)nn12`, the Ratio in assay [1] worked out at 3; in assay [2] it was 4. Besides, the Ki on Adenosine receptor A1 is 90 nM; on Adenosine receptor A2a, 55 nM; on Adenosine receptor A2b [3] it was 30 nM; at Adenosine receptor A3, 120 nM. This molecule also showed an IC50 at Adenosine receptor A2b [4] of 180 nM.
